Data on 26 compounds can be found in ChEMBL document CHEMBL1240523, “Small-molecule inhibitors of NADPH oxidase 4” (J Med Chem, 2010).

Holding throughout (type): cell-based
Series [1] addresses T1, NADPH oxidase 4 (Homo sapiens) (UniProt Q9NPH5).
T1 sequence (whole entry): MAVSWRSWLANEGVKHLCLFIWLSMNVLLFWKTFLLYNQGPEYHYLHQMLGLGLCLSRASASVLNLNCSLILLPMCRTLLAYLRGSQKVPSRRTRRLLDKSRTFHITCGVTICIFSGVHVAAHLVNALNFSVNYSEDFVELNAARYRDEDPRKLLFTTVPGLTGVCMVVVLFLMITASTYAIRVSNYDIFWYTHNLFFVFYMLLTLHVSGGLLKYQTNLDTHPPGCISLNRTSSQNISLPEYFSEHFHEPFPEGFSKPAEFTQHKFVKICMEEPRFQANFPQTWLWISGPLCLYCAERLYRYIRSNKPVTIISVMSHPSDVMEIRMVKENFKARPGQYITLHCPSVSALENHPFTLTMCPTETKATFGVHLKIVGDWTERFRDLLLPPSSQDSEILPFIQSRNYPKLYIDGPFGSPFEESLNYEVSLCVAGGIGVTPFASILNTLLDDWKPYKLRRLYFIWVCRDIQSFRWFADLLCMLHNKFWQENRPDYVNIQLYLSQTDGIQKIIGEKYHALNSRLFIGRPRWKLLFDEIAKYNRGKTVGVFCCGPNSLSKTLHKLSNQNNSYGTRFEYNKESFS
Nature of the series: Inhibition of NOX4 expressed in HEK293 FS cells at 10 uM assessed as H2O2 production by H2O2/Tyr/LPO assay. In outline:
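Primary screen at 10 μM in the H2O2/Tyr/LPO cellular assay. HEK 293 FS cells overexpress NOX4. The LPO enzyme forms fluorescent o,o'-dityrosine from L-tyrosine and H2O2, detected by spectrofluorometric plate reader. Inhibition expressed relative to DPI.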

The next series deals with T2, NADPH oxidase 4 (Homo sapiens, UniProt Q9NPH5).
T2 sequence (Q9NPH5 whole entry): T1 sequence (whole entry)
In words: Inhibition of NOX4 expressed in HEK293 FS cells assessed as H2O2 production by H2O2/Tyr/LPO assay. Summed up:
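Cell-based H2O2/Tyr/LPO assay in free-style HEK 293 F cells transfected to overexpress constitutively H2O2-producing NOX4. NOX4-generated H2O2 drives LPO conversion of L-tyrosine to fluorescent o,o'-dityrosine, read on a spectrofluorometric plate reader. IC50 estimated from an eight-point curve, 1/2 dilution series from 10 to 0.078 μM.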

Series [2] can be described thus: Cytotoxicity against human free style HEK293 cells after 72 hrs. Particulars: FreeStyle HEK293 cells. In outline:
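Luminescent cell viability kit read-out; cells exposed to 10 μM compound for 72 h. Values expressed as percentage of live cells.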

In series [3] the target is T1, NADPH oxidase 4 (Homo sapiens). Nature of the series: Inhibition of NOX4 expressed in HEK293 FS cells at 10 uM assessed as H2O2 production by H2O2/Tyr/LPO assay substituted with 3 uM H2O2. As to conditions: values are per cent of control. Summed up:
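Redox-activity counter-screen: transfected cells replaced by 3 μM H2O2 in the H2O2/Tyr/LPO read-out (LPO plus L-tyrosine giving fluorescent dityrosine). Compounds at 10 μM final, to detect breakdown of H2O2 independent of NOX4.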

With `O=c1c2cc(O)c(O)cc2c2cc(O)c(O)cc2n1Cc1ccccc1S(=O)(=O)c1ccccc1`, the inhibition in series [1] was determined as 95%. For the same compound, the 50% inhibitory concentration (IC50) on NADPH oxidase 4 was determined as 1580 nM. This compound also had a cytotoxicity at 72 h in series [2] of 113%. Also, in series [3], the % inhibition of H2O2 signal (cell-free redox counter-screen) was -1.05%.

For `O=C(N/N=C/c1ccc(O)c(O)c1)C(=O)N/N=C/c1ccc(O)c(O)c1`, the inhibition in series [1] was 105%. Also, the IC50 on NADPH oxidase 4 was 1160 nM. The compound further came in with a cytotoxicity at 72 h in series [2] of 99.5%. The % inhibition of H2O2 signal (cell-free redox counter-screen) in series [3] was found to be 7.6%.

Take `COC(=O)c1cc(NCc2ccccc2O)ccc1O`: in series [1], the inhibition amounted to 91%. Also, on NADPH oxidase 4, the IC50 was 1270 nM. Besides, the cytotoxicity at 72 h in series [2] was determined as 106%. For the same compound, in series [3], the % inhibition of H2O2 signal (cell-free redox counter-screen) was 3.83%.

For `COc1cc(/C=C2\C(=O)Nc3ccc(NC(C)=O)cc32)ccc1O`, the inhibition in series [1] is 104%. For the same compound, the IC50 on NADPH oxidase 4 worked out at 1400 nM. For the same compound, in series [2], the cytotoxicity at 72 h amounted to 112%. For the same compound, the % inhibition of H2O2 signal (cell-free redox counter-screen) in series [3] is -5.16%.

On to `O=c1c(O)c(-c2ccc(O)c(O)c2)oc2cc(O)cc(O)c12` [QUERCETIN], for which, in series [1], the inhibition amounted to 94%. Also, at NADPH oxidase 4, the IC50 came out at 680 nM. For the same compound, the cytotoxicity at 72 h in series [2] was determined as 102%.

Consider `O=c1cc(-c2ccc(O)c(O)c2)oc2cc(O)cc(O)c12` [LUTEOLIN], for which the inhibition in series [1] came to 106%. On NADPH oxidase 4, the 50% inhibitory concentration (IC50) came out at 850 nM. This compound also showed a cytotoxicity at 72 h in series [2] of 110%.

On to `COc1cc(O)c2c(=O)c(OC)c(-c3ccc(O)c(O)c3)oc2c1`, for which the inhibition in series [1] came to 88%. Moreover, the IC50 on NADPH oxidase 4 was 1020 nM.

For `O=c1c2cc(O)c(O)cc2c2cc(O)c(O)cc2n1Cc1ccc([N+](=O)[O-])cc1`, in series [1], the inhibition was found to be 93%. At NADPH oxidase 4, the concentration for half-maximal inhibition (IC50) was 1580 nM. Moreover, the cytotoxicity at 72 h in series [2] turned out to be 108%. Moreover, in series [3], the % inhibition of H2O2 signal (cell-free redox counter-screen) is -6.11%.

For `O=C(O)c1cc(NCc2ccccc2O)ccc1O`, the inhibition in series [1] turned out to be 89%. Besides, on NADPH oxidase 4, the IC50 was found to be 960 nM. For the same compound, the cytotoxicity at 72 h in series [2] was 102%. The % inhibition of H2O2 signal (cell-free redox counter-screen) in series [3] turned out to be 5.35%.

With `O=c1c2cc(O)c(O)cc2c2cc(O)c(O)cc2n1Cc1cccc([N+](=O)[O-])c1`, the inhibition in series [1] is 101%. At NADPH oxidase 4, the half-inhibitory concentration (IC50) was determined as 260 nM. This compound also showed a cytotoxicity at 72 h in series [2] of 112%. Besides, the % inhibition of H2O2 signal (cell-free redox counter-screen) in series [3] was -4.9%.

For `O=c1c(O)c(-c2ccc(O)cc2)oc2cc(O)cc(O)c12` [KAEMPFEROL], the inhibition in series [1] came to 105%. Moreover, the IC50 on NADPH oxidase 4 worked out at 1200 nM. The cytotoxicity at 72 h in series [2] is 119%. The % inhibition of H2O2 signal (cell-free redox counter-screen) in series [3] stood at 2.09%.

`COc1cc(CCNC(=O)C(=O)Nc2cccc(N)c2)ccc1O`: in series [1], the inhibition was 104%. The IC50 at NADPH oxidase 4 worked out at 1300 nM. Further, in series [2], the cytotoxicity at 72 h worked out at 82.4%. For the same compound, the % inhibition of H2O2 signal (cell-free redox counter-screen) in series [3] was -3.3%.

Consider `CC(C)c1cc(/C=C2\C(=O)Nc3ccccc32)cc(C(C)C)c1O`, for which, in series [1], the inhibition came out at 102%. Moreover, the IC50 on NADPH oxidase 4 came to 630 nM. In series [2], this compound returned a cytotoxicity at 72 h of 18.7%. Moreover, the % inhibition of H2O2 signal (cell-free redox counter-screen) in series [3] was -0.88%.

As to `N#Cc1ccccc1Cn1c(=O)c2cc(O)c(O)cc2c2cc(O)c(O)cc21`, the inhibition in series [1] was 97%. Besides, on NADPH oxidase 4, the half-inhibitory concentration (IC50) was determined as 590 nM. Besides, the cytotoxicity at 72 h in series [2] worked out at 108%. In addition, the % inhibition of H2O2 signal (cell-free redox counter-screen) in series [3] amounted to 4.8%.

For `C=CCN(CC=C)C(=S)/N=C1\C(=O)Nc2cc(C)c(O)c(C)c21`, the inhibition in series [1] amounted to 100%.

Take `O=C1Nc2ccc([N+](=O)[O-])cc2/C1=C/c1ccc(O)c(O)c1`: the inhibition in series [1] came out at 102%. Besides, the IC50 on NADPH oxidase 4 was determined as 1130 nM. The cytotoxicity at 72 h in series [2] is 123%. Also, the % inhibition of H2O2 signal (cell-free redox counter-screen) in series [3] came out at 0.39%.

With `O=C(NCCc1ccc(O)c(O)c1)C(=O)Nc1cccc([N+](=O)[O-])c1`, the inhibition in series [1] was 104%. Further, the half-inhibitory concentration (IC50) at NADPH oxidase 4 turned out to be 1640 nM. In series [2], this compound displayed a cytotoxicity at 72 h of 74.9%. Further, the % inhibition of H2O2 signal (cell-free redox counter-screen) in series [3] was -3.5%.

As to `COc1cc(O)cc2oc(-c3ccc(O)c(O)c3)c(O)c(=O)c12`, the inhibition in series [1] was 100%. In addition, the IC50 on NADPH oxidase 4 came out at 740 nM. The same compound had a cytotoxicity at 72 h in series [2] of 121%. The % inhibition of H2O2 signal (cell-free redox counter-screen) in series [3] was found to be 3.17%.

Turning to `O=C(O)c1cc(NCc2cc(O)ccc2O)ccc1O` [LAVENDUSTIN C], the inhibition in series [1] was found to be 82%. For the same compound, the IC50 on NADPH oxidase 4 came to 1340 nM. Besides, the cytotoxicity at 72 h in series [2] came to 88.7%. Also, in series [3], the % inhibition of H2O2 signal (cell-free redox counter-screen) amounted to 72.4%.

Take `O=c1c(O[C@H]2O[C@H](CO)[C@@H](O)[C@H](O)[C@H]2O)c(-c2ccc(O)c(O)c2)oc2cc(O)cc(O)c12` [MIQUELIANIN]: the inhibition in series [1] was 105%. Besides, the % inhibition of H2O2 signal (cell-free redox counter-screen) in series [3] was -1.86%.

`Nc1ccc(Nc2ncnc3c2sc2ccc(N)cc23)cc1`: the inhibition in series [1] came out at 101%. For the same compound, the concentration for half-maximal inhibition (IC50) at NADPH oxidase 4 is 1070 nM. Further, the cytotoxicity at 72 h in series [2] amounted to 60.5%. In series [3], the % inhibition of H2O2 signal (cell-free redox counter-screen) was -2.78%.

`O=C(N/N=C/c1cccc(O)c1O)C(=O)N/N=C/c1cccc(O)c1O`: in series [1], the inhibition was determined as 103%. In addition, the IC50 on NADPH oxidase 4 came out at 910 nM. Besides, in series [2], the cytotoxicity at 72 h is 67.2%. For the same compound, the % inhibition of H2O2 signal (cell-free redox counter-screen) in series [3] is -4.58%.

Regarding `Nc1cccc(Nc2ncnc3c2sc2ccc(N)cc23)c1`, the inhibition in series [1] is 98%. Besides, the IC50 at NADPH oxidase 4 was 240 nM. This compound yielded a cytotoxicity at 72 h in series [2] of 106%. Moreover, the % inhibition of H2O2 signal (cell-free redox counter-screen) in series [3] was determined as 17.9%.

In the case of `O=c1c2cc(O)c(O)cc2c2cc(O)c(O)cc2n1Cc1cc([N+](=O)[O-])ccc1O`, the inhibition in series [1] is 104%. In addition, the IC50 at NADPH oxidase 4 was 170 nM. Further, in series [2], the cytotoxicity at 72 h came out at 90.6%. Further, in series [3], the % inhibition of H2O2 signal (cell-free redox counter-screen) was -4.8%.

With `O=c1cc(-c2ccc(O)cc2)oc2cc(O)cc(O)c12` [APIGENIN], the inhibition in series [1] worked out at 105%. Also, at NADPH oxidase 4, the IC50 came to 1130 nM. In series [2], the cytotoxicity at 72 h stood at 108%. For the same compound, the % inhibition of H2O2 signal (cell-free redox counter-screen) in series [3] is -1.2%.

As for `C=CCN(CC=C)C(=S)N=C1C(=O)Nc2cc(C)c(O)c(C)c21`, the IC50 on NADPH oxidase 4 was found to be 1000 nM. Besides, the cytotoxicity at 72 h in series [2] amounted to 97.8%.

Usually inhibition stands for the change of the read-out against control, counted positive when it falls. For orientation: IC50 means the concentration that inhibits the measured activity by half.
